# Results of several laboratories.
# Protocols differ between the studies behind these lines.
Structure (SMILES),tested on,test,system,setting,endpoint,result
O=C(CO/N=c1\cc2n(-c3ccc(Cl)cc3)c3ccccc3nc-2cc1Nc1ccc(Cl)cc1)NCc1ccc2c(c1)CCO2,Neisseria gonorrhoeae,microbial growth,ATCC49226,,MIC,15 µM
Cc1c(Cc2ccccc2)c(=O)oc2c(C)c(OCC(=O)NN=Cc3ccc([N+](=O)[O-])cc3)ccc12,MDA-MB-231,"cell growth or viability, MTT",,1000 µg/mL,viability,11.2%
O=C(O)CNC(=O)CO/N=c1\cc2n(-c3ccc(Cl)cc3)c3ccccc3nc-2cc1Nc1ccc(Cl)cc1,Neisseria gonorrhoeae,microbial growth,ATCC49226,,MIC,1.88 µM
C=CCNC(=S)NNC(=O)COc1ccc2c(C)c(CC)c(=O)oc2c1C,MDA-MB-231,"cell growth or viability, MTT",,1000 µg/mL,viability,2.7%
C[C@@H]1CC[C@@H]([C@](O)(CNCc2ccccc2)COCc2ccccc2)[C@H](OCc2ccccc2)C1,MDA-MB-231,"cell growth or viability, MTT",,"30 µM, 72 h",inhibition,99.3%
C=CC(=O)NC1CCN(c2ncc3ncnc(Nc4ccc(Oc5ccc6c(c5)ncn6C)c(C)c4)c3n2)CC1,Panc 04.03,cell growth or viability,,,EC50,5190 nM
COC1=CC(=O)c2ccccc2C1=O,Lodderomyces parapsilosis,"microbial growth, broth dilution",ATCC22019,24 h,MIC,6.25 µg/mL
C=CCOc1ccc2c(C)c(CC)c(=O)oc2c1C,MDA-MB-231,"cell growth or viability, MTT",,1000 µg/mL,viability,3.1%
C=C(C)[C@@H]1CC[C@@H](C)C[C@H]1OCc1ccccc1,MDA-MB-231,"cell growth or viability, MTT",,"30 µM, 72 h",inhibition,87%
Cc1c(C(=O)O)ccc2c3n(nc12)[C@@H]1[C@H](C3)N(CC2CC2)[C@@]2(C(=O)Nc3cc(Cl)ccc32)[C@H]1c1cccc(Cl)c1F,hTERT-RPE1,"cell growth or viability, ATP luminescence",,72 h,GI50,21 nM
Cc1c(Cc2ccccc2)c(=O)oc2c(C)c(OCC(=O)NN=Cc3ccccc3)ccc12,MDA-MB-231,"cell growth or viability, MTT",,1000 µg/mL,viability,3.55%
C=CCO/N=c1\cc2n(-c3ccc(Cl)cc3)c3ccccc3nc-2cc1Nc1ccc(Cl)cc1,Neisseria gonorrhoeae,microbial growth,ATCC49226,,MIC,15 µM
